These compounds were tested against T1, Sulfotransferase 1E1 (Mus musculus, UniProt P49891) (assay: Inhibition of estrogen sulfotransferase (EST) in TLC radiolabel transfer assay).
T1 sequence (P49891 whole entry): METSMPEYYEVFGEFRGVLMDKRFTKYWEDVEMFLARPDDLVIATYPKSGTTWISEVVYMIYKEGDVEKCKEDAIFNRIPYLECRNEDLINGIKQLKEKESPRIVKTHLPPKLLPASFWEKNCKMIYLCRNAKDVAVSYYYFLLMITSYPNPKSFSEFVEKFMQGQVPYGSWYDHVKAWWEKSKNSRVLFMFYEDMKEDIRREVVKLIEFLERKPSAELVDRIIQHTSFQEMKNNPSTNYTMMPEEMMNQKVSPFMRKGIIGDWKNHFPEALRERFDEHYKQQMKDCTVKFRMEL
In short: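 Murine EST expressed and purified as an N-terminal GST fusion. Transfer of ³⁵S-sulfate from ³⁵S-PAPS to estrone acceptor; extent of reaction measured by TLC separation and phosphorimaging. IC50 values taken from this radiolabel transfer assay. In the screen each compound was tested at 100 μM, with >70% inhibition scored as a hit.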

**Q.** Which IC50 does the source give for `Cn1cnc2c(N(CCO)CCNCCO)nc(NCC(N)=O)nc21` here?
**A.** 100 µM

**Q.** Which IC50 does the source give for `COc1ccc(CNc2nc(N3CCCCCC3)nc3c2ncn3C(C)C)cc1` here?
**A.** 0.5 µM

**Q.** `COc1ccc(CNc2nc(N3CCN(C)CC3)nc3c2ncn3C(C)C)cc1` was tested. Which IC50 did it give?
**A.** 80 µM

**Q.** Which IC50 does the source give for `Cn1cnc2c(NCc3ccccc3N)nc(NCC(N)=O)nc21` here?
**A.** 30 µM

**Q.** Which IC50 does the source give for `CC(O)CNc1nc(NCC(N)=O)nc2c1ncn2C` (configuration not stated) here?
**A.** 60 µM

**Q.** For `COc1ccc(CNc2nc(N[C@H](CO)CC(C)C)nc3c2ncn3C(C)C)cc1`, which IC50 is on record?
**A.** 60 µM

**Q.** `Cn1cnc2c(NCc3ccc(Cl)cc3)nc(NCC(N)=O)nc21` was tested. Which IC50 did it give?
**A.** 35 µM

**Q.** With `O=[N+]([O-])c1ccc(CNc2nc(NCC3CCCCC3)c3ncn(CCO)c3n2)cc1` as the compound, how does the IC50 read?
**A.** > 200 µM

**Q.** For `CC(C)n1cnc2c(NCc3ccc(N)cc3)nc(NCCCCC(=O)C3CSC(=O)N3)nc21` (configuration not stated), which IC50 is on record?
**A.** 72 µM

**Q.** `COc1ccc(CNc2nc(NCc3ccccc3)nc3c2ncn3CCO)cc1` was tested. Which IC50 did it give?
**A.** 30 µM

**Q.** `Cn1cnc2c(N(CCO)CCO)nc(NCC(N)=O)nc21` was tested. Which IC50 did it give?
**A.** > 200 µM

**Q.** For `Cn1cnc2c(NCc3cc(Cl)cc(Cl)c3)nc(NCC(N)=O)nc21`, which IC50 is on record?
**A.** 60 µM

From ChEMBL document CHEMBL1134558, “Discovery of estrogen sulfotransferase inhibitors from a purine library screen” (J Med Chem, 2001)
